Results: ChEMBL document CHEMBL5260803, “Discovery of Novel, Orally Bioavailable β-Amino Acid Azaindole Inhibitors of Influenza PB2” (ACS Med Chem Lett, 2017)
The source made the active and inactive calls. The calls are words filed in the database; no cut-off is given here.

Legend:
[1] = system: Influenza A virus; assay: Antiviral activity against Influenza A virus A/PR/8/34 infected in MDCK cells assessed as reduction in viral RNA level incubated for 20 hrs by bDNA hybridization method; format: functional; details: A/PR/8/34, MDCK
Method in brief: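 Branched-DNA read-out of viral RNA in infected cells. EC90 is the compound concentration at which viral RNA equals 10% of that in control wells.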

[2] = biological target: Polymerase basic protein 2 (Influenza A virus (strain A/Puerto Rico/8/1934 H1N1), UniProt P03428); assay: Binding affinity to full length Influenza A virus PB2 cap-binding domain assessed as dissociation constant incubated for 60 mins by fluorescence polarization assay
Method in brief: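 Fluorescence polarization competition binding assay against the cap-binding domain of the PB2 subunit, giving Kd.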

[3] = Stability in human S9 fraction assessed as compound remaining at 1 uM; format: ADME, subcellular; details: read-out: Stability
[4] = Cmax in mouse at 30 mg/kg, po; format: ADME, organism-based; set-up: dose 30 mg/kg, route po; details: in vivo
[5] = system: Influenza A virus; assay: Antiviral activity against Influenza A virus A/PR/8/34 infected in BALB/C mouse model assessed as increase in survival at 10 to 60 mg/kg, po administered twice daily for 10 days from 48 hrs post-infection and measured for 21 days; format: functional, organism-based; details: dose 10-60 mg/kg, time 21.0 day
Method in brief: (§1)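 Male BALB/c mice, 8 per group, inoculated intranasally with mouse-adapted A/PR/8/34 at 5e3 TCID50/mouse. Oral dosing twice daily for 10 days, starting 48 h after infection, at 10, 30 or 60 mg/kg. Survival and body weight were tracked against untreated controls.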

[6] = AUC in mouse at 30 mg/kg, po; format: ADME, organism-based; set-up: dose 30 mg/kg, route po; details: in vivo
[7] = Stability in rat S9 fraction assessed as compound remaining at 1 uM; format: ADME, subcellular; details: read-out: Stability
[8] = Half-life in rat at 1 mg/kg, iv; format: ADME, organism-based; details: in vivo
[9] = system: Influenza A virus; assay: Antiviral activity against oseltamivir sensitive Influenza A virus A/[…]/8/34 (H1N1) infected in MDCK cells incubated for 72 hrs by cell protection assay; format: functional, organism-based
Method in brief: (§2)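 MDCK cells incubated with test compound and influenza A virus for 72 h. EC50 is the concentration giving 50% cell protection, reported as the mean of N=3. Oseltamivir resistant or sensitive status was assigned by externally validated phenotypic or genetic analysis.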

[10] = Toxicity in BALB/C mouse model of influenza infected with Influenza A virus A/PR/8/34 assessed as body weight loss administered orally twice daily for 10 days from 48 hrs post-infection and measured for 21 days; details: in vivo, po, 504 h, dose 10-60 mg/kg, time 21 day; method in brief: as §1
[11] = system: Influenza A virus; assay: Antiviral activity against oseltamivir sensitive Influenza A virus A/California/07/2009 (H1N1) infected in MDCK cells incubated for 72 hrs by cell protection assay; format: functional, organism-based; method in brief: as §2
[12] = system: Influenza A virus; assay: Antiviral activity against oseltamivir sensitive Influenza A virus A/Henan/Jinshui/147/2007 (H3N2) infected in MDCK cells incubated for 72 hrs by cell protection assay; format: functional, organism-based; method in brief: as §2
[13] = system: Influenza A virus; assay: Antiviral activity against oseltamivir sensitive Influenza A virus A/Vietnam/1203/2004 (H5N1) infected in MDCK cells incubated for 72 hrs by cell protection assay; format: functional, organism-based
[14] = AUC in rat at 3 mg/kg, po; format: ADME, organism-based; set-up: dose 3 mg/kg, route po; details: in vivo
[15] = Clearance in rat at 1 mg/kg, iv; format: ADME, organism-based; details: in vivo
[16] = system: Influenza A virus; assay: Antiviral activity against oseltamivir sensitive Influenza A virus A/Georgia/17/2006 (H1N1) infected in MDCK cells incubated for 72 hrs by cell protection assay; format: functional, organism-based; method in brief: as §2
[17] = system: Influenza A virus; assay: Antiviral activity against Influenza A virus A/PR/8/34 infected in BALB/C mouse model assessed as increase in survival at 10 mg/kg, po administered twice daily for 10 days from 48 hrs post-infection and measured for 21 days; format: functional, organism-based; details: time 21.0 day; method in brief: as §1

Polymerase basic protein 2, sequence (P03428 whole entry, the tested form may be a part): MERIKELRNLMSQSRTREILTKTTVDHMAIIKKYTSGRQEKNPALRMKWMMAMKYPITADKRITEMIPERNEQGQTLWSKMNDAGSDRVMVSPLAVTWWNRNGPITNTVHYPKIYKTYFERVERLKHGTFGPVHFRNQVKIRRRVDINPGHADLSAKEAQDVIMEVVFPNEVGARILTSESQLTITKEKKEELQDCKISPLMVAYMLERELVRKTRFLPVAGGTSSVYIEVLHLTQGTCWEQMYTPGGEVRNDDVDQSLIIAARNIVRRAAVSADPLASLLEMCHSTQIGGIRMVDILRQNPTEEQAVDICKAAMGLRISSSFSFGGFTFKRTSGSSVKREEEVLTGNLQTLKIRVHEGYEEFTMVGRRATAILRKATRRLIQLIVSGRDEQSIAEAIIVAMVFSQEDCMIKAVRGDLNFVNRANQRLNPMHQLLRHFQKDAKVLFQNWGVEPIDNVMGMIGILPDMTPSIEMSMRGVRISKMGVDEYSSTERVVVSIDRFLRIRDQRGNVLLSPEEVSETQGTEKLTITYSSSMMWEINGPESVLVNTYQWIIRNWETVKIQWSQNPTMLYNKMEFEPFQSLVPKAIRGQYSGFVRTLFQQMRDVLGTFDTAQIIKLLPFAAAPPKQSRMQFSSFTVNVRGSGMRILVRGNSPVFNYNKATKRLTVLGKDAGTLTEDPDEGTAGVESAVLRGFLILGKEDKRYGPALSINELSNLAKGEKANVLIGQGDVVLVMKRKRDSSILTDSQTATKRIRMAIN

| Compound | EC90 [1] | Kd [2] | also measured |
| --- | --- | --- | --- |
| CC(C)[C@@H](CC(=O)O)Nc1nc(-c2c[nH]c3ncc(F)cc23)ncc1F | 590 nM |  |  |
| O=C(O)C[C@@H](Nc1nc(-c2c[nH]c3ncc(F)cc23)ncc1F)C1CCC1 | 780 nM |  |  |
| CC(C)(C)[C@H](CC(=O)O)Nc1nc(-c2c[nH]c3ncc(Cl)cc23)ncc1F | > 3300 nM | 200 nM |  |
| CC1([C@@H](CC(=O)O)Nc2nc(-c3c[nH]c4ncc(F)cc34)ncc2F)CCCC1 | 20 nM | < 3 nM |  |
| CCC(CC)C(CC(=O)O)Nc1nc(-c2c[nH]c3ncc(F)cc23)ncc1F (racemic) | 340 nM |  |  |
| C[C@](CC(=O)O)(Nc1nc(-c2c[nH]c3ncc(F)cc23)ncc1F)C1CCC1 | 10 nM | < 3 nM | remaining at 1 µM [3]: 94%; Cmax [4]: 7400 ng/mL; Activity [5]: Active; AUC [6]: 6700 ng·h/mL; remaining at 1 µM [7]: 100% |
| CC(C)(C)[C@@H](CC(=O)O)Nc1nc(-c2c[nH]c3ncc(F)cc23)ncc1F | 30 nM | 3 nM | half-life [8]: 9.9 h; EC50 [9]: 14 nM; Cmax [4]: 11800 ng/mL; Activity [5]: Active; AUC [6]: 7200 ng·h/mL; Activity [10]: Non-Toxic; EC50 [11]: 4 nM; EC50 [12]: 19 nM; EC50 [13]: 4 nM; AUC [14]: 3300 ng·h/mL; clearance [15]: 8 mL/min/kg; EC50 [16]: 9 nM |
| CC(C)(C)[C@H](CC(=O)O)Nc1nc(-c2c[nH]c3ncc(F)cc23)ncc1F | > 6650 nM | 150 nM |  |
| CCOC(=O)C1=C[C@@H](OC(CC)CC)[C@H](NC(C)=O)[C@@H](N)C1 |  |  | Activity [17]: inactive |
| CC1([C@@H](CC(=O)O)Nc2nc(-c3c[nH]c4ncc(F)cc34)ncc2F)CC1 | 670 nM |  |  |
| CC(C)(C)[C@@H](CC(=O)O)Nc1nc(-c2c[nH]c3ncc(Cl)cc23)ncc1F | 23 nM | < 3 nM |  |
| CCC(C)(C)[C@@H](CC(=O)O)Nc1nc(-c2c[nH]c3ncc(F)cc23)ncc1F | 60 nM | < 3 nM |  |
| CC(C)(C(CC(=O)O)Nc1nc(-c2c[nH]c3ncc(F)cc23)ncc1F)C(F)(F)F (racemic) | 520 nM |  |  |
| CC1(C(CC(=O)O)Nc2nc(-c3c[nH]c4ncc(F)cc34)ncc2F)CCCCC1 (racemic) | 120 nM | < 3 nM |  |
